Published values collected from several papers.
Compare with care: the assays were run in different laboratories.

Compound	host	matrix	route	dose	notes	Cmax
COc1cc(C(=O)NC2CCN(C)CC2)c(F)cc1Nc1ncc(C(F)(F)F)c(Oc2cccc3c2C(=O)N(C)C3)n1	human	plasma	oral	100 mg	single dose, patients	1320 nM
Cc1nc(Nc2ncc(C(=O)Nc3c(C)cccc3Cl)s2)cc(N2CCN(CCO)CC2)n1	human	plasma	oral	65 mg/m²	multiple doses, twice daily, steady state, patients	168 ng/mL
Br.Cc1ccc(Sc2ccccc2N2CCNCC2)c(C)c1	human	plasma	oral	5 mg	multiple doses, steady state, healthy volunteers	9 ng/mL
CC(C)(Sc1ccncc1-c1ccc(C#N)c2ccccc12)C(=O)O	male human	plasma	oral	40 mg	single dose, fasted, healthy volunteers	760 ng/mL
CNC(=O)c1cc(Oc2ccc(NC(=O)Nc3cc(C(C)(C)C)nn3-c3ccc4ncccc4c3)c(F)c2)ccn1	human	plasma	oral	100 mg	multiple doses, twice daily	114 ng/mL
CO[C@H]1/C=C\C=C(/C)C(=O)NC2=CC(=O)C(NCCN(C)C)=C(C[C@@H](C)C[C@H](OC)[C@H](O)[C@@H](C)/C=C(\C)[C@@H]1OC(N)=O)C2=O	human	plasma	intravenous	12 mg/m²	patients, infusion	196 ng/mL
CCCOc1ccc([C@H]2CNC(=O)N2c2ccc3[nH]cnc3c2)cc1	human	plasma	oral	200 mg	fasted, healthy volunteers	989 ng/mL
Cc1ccc(C(=O)N(CCCN)[C@@H](c2oc3cc(Cl)ccc3c(=O)c2Cc2ccccc2)C(C)C)cc1	human	plasma	intravenous	8 mg/m²	single dose, patients, infusion	803 ng/mL
CC(C)(C(=O)N1CCOc2c(C#N)cncc2C1)C(F)F	human	plasma	oral	40 mg	single dose, fasted, healthy volunteers	555 ng/mL
CC[C@H](C)C(=O)O[C@H]1C[C@H](O)C=C2C=C[C@H](C)[C@H](CC[C@@H](O)C[C@@H](O)CC(=O)O)[C@H]21	human	plasma	oral	20 mg		11.4 ng/mL
COCCOc1cnc2ccn([C@H](C)c3nnc4c(F)cc(-c5cnn(C)c5)cn34)c(=O)c2c1	human	plasma	oral	50 mg	multiple doses, once daily, patients	730 ng/mL
Nc1cc(C(F)(F)F)c(-c2cc(N3CCOCC3)nc(N3CCOCC3)n2)cn1	human	plasma	oral	25 mg/day	patients	289 ng/mL
C[C@@H](Oc1ccc(S(C)(=O)=O)cc1C(=O)N1C[C@@H]2C[C@]2(c2cc(C(F)(F)F)on2)C1)C(F)(F)F	human	plasma	oral	25 mg	fasted, tablet	219 nM
CCn1c(=O)c(-c2cc(NC(=O)Nc3ccccc3)c(F)cc2Br)cc2cnc(NC)cc21	human	plasma	oral	200 mg	single dose, patients	525 ng/mL
Cn1cc(-c2ccc(S(=O)(=O)[C@@H]3C[C@@H](C(=O)NC4(C#N)CC4)N(C(=O)C4(C(F)(F)F)CC4)C3)c(C(F)(F)F)c2)cn1	human	plasma	oral	10 mg	single dose, fasted, healthy volunteers	81.3 ng/mL
C[C@@]1(c2cc(NC(=O)c3ccc(C#N)cn3)ccc2F)C=CSC(N)=N1	human	plasma	oral	1 mg	single dose	5.62 ng/mL
CCCCC1=NC2(CCCC2)C(=O)N1Cc1ccc(-c2ccccc2S(=O)(=O)Nc2noc(C)c2C)c(COCC)c1	human	plasma	oral	800 mg	single dose, fed, healthy volunteers	16200 ng/mL

Compound	host	matrix	route	dose	notes	Cmax
O=C(/C=C/c1cccc(S(=O)(=O)Nc2ccccc2)c1)NO	human	plasma	intravenous	2000 mg/m²	patients	112000 ng/mL
CS(=O)(=O)CCNCc1ccc(-c2ccc3ncnc(Nc4ccc(OCc5cccc(F)c5)c(Cl)c4)c3c2)o1	human	serum	oral	1250 mg	single dose	910 ng/mL
CC(C)(O)c1ccccc1-c1ccc2[nH]c(/C=C/c3ccc(C(F)(F)F)cc3)nc2c1	male human	plasma	oral	225 mg	single dose, fasted, healthy volunteers	525 ng/mL
CO[C@@H]1[C@H](OC(=O)N2CC(CCN3CCOCC3)C2)CC[C@]2(CO2)[C@H]1[C@@]1(C)O[C@@H]1CC=C(C)C	human	plasma	subcutaneous	3.6 mg	single dose, healthy volunteers	16.1 ng/mL
N#CN1C[C@H](n2nc(-c3ccc(Oc4ccc(Cl)cn4)cc3)c(C(N)=O)c2N)CCC12CC2	human	plasma	oral	600 mg	fed	1020 ng/mL
CO[C@H]1CC[C@H](N2C(=O)CNc3ncc(-c4ccc(C(C)(C)O)nc4)nc32)CC1	human	plasma	oral	30 mg	patients	188 ng/mL
CCc1nc2c(C)cc(N3CCN(CC(=O)N4CC(O)C4)CC3)cn2c1N(C)c1nc(-c2ccc(F)cc2)c(C#N)s1	human	plasma	oral	300 mg	fed, healthy volunteers	3300 ng/mL
CCOc1ccc(Cc2cc([C@@H]3S[C@H](CO)[C@@H](O)[C@H](O)[C@H]3O)c(OC)cc2C)cc1	male human	plasma	oral	5 mg	single dose, fasted, healthy volunteers	208 ng/mL
FC(F)(F)c1ccc(CNc2ccc(Cc3c[nH]c4ncc(Cl)cc34)cn2)cn1	human	plasma	oral	600 mg	single dose, fasted, healthy volunteers	4220 ng/mL
C/C(=C\c1csc(C)n1)[C@@H]1C[C@@H]2O[C@]2(C)CCC[C@H](C)[C@H](O)[C@@H](C)C(=O)C(C)(C)[C@@H](O)CC(=O)N1	human	plasma	intravenous	20 mg/m²	patients	249 ng/mL
FC(F)(F)c1ccc(CNc2ccc(Cc3c[nH]c4ncc(Cl)cc34)cn2)cn1	human	plasma	oral	1600 mg	multiple doses, patients	8770 ng/mL
O=C(Nc1c(Cl)cncc1Cl)c1ccc(OC(F)F)c(OCC2CC2)c1	human	plasma	oral	0.25 mg	single dose, fasted	6.4 ng/mL
Cn1c(=O)oc2ccc(-c3ccc(C[C@@H](C#N)NC(=O)[C@@H]4CNCCCO4)cc3)cc21	male human	plasma	oral	50 mg	single dose, healthy volunteers	1040 nM
COc1ccc([C@@H]2CN(C(=O)[C@@H](O)CO)C[C@@]2(C)[C@@H](C)O)cc1OC1CN(c2ccc(C)cn2)C1	human	plasma	oral	10 mg	single dose, healthy volunteers	319 ng/mL
CC(=O)Oc1ccccc1C(=O)O	human	plasma	oral	650 mg	healthy volunteers	3480 ng/mL
CCO[C@H]1CCN(Cc2c(OC)cc(C)c3[nH]ccc23)[C@H](c2ccc(C(=O)O)cc2)C1	human	plasma	oral	50 mg	multiple doses, twice daily, patients	1800 ng/mL
CC(C)n1cc(C#N)c2cc(-n3cc(C(=O)O)cn3)ccc21	human	plasma	oral	50 mg	single dose, fasted, healthy volunteers	1440 ng/mL
